Source: PMC8717467 (Chemical biology & drug design, 2020)
Bridge positions count the residues as written; N and C are the ends. Peptide text beside a SMILES is read from it.

Assays:
[1] = system: lymph node cells from type II collagen-immunized HLA-DQ8 mice; conditions: ref A. Gokhale et al., 2013; A. S. Gokhale et al., 2015; cited from earlier work
[2] = system: adhesion between CD2 protein-expressing T cells and CD58 protein overexpressing Caco-2 cells; conditions: read-out: IC50 in cell adhesion assay, Jurkat/T cells and epithelial cells such as Caco-2 and OVCAR-3, ref A. Gokhale et al., 2011, 2013, A. S. Gokhale et al., 2015; cited from earlier work
[3] = molecular target: T1, adhesion between Jurkat cells (CD2 protein) and HFLS-RA cells (CD58 protein) (Homo sapiens, UniProt P19256); conditions: read-out: IC50, Jurkat cell - HFLS-RA cell adhesion assay
T1 sequence (P19256 29-250): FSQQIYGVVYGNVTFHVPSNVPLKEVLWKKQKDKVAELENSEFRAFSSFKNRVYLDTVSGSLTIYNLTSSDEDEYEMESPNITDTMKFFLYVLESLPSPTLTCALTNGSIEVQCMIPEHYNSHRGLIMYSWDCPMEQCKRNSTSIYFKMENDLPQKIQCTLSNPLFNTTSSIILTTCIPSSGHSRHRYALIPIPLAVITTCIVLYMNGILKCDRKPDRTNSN
T1 sequence (P06729 25-351 partner): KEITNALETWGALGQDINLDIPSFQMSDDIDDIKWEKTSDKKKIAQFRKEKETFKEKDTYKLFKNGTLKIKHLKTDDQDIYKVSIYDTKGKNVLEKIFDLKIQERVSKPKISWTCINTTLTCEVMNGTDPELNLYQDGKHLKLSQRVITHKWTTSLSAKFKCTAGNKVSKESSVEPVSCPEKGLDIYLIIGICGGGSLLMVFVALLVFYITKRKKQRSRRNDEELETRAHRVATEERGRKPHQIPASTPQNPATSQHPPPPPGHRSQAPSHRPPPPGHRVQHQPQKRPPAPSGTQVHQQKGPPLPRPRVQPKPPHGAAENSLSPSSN

[4] = molecular target: T2, adhesion between Jurkat cells (CD2) and OVCAR-3 cells (CD58) (Homo sapiens, UniProt P19256); conditions: read-out: IC50, Jurkat cell-OVCAR-3 cell adhesion assay
T2 sequence (P19256 29-250): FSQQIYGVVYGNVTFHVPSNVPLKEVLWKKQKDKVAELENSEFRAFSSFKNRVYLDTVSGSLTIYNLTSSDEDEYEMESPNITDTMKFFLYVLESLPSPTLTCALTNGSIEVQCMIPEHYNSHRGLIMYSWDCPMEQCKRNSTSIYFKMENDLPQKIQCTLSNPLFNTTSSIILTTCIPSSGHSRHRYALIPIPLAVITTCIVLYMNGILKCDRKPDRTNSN
T2 sequence (P06729 25-351 partner): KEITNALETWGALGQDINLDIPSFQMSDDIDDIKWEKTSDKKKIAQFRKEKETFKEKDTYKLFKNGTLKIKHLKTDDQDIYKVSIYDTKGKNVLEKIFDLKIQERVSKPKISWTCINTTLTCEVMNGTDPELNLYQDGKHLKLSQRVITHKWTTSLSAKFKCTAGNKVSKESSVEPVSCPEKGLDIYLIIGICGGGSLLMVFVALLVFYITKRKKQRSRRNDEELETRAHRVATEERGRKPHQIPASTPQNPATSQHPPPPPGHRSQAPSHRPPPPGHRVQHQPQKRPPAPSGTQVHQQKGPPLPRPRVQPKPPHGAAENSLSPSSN

[5] = Chemical stability in buffers of different pH; format: physicochemical; conditions: pH 1.5, 7.4 and 9.6 buffers, 30 days, HPLC, zero time peak area = 100%
Thermal stability = format: physicochemical
Summary of the method: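 CD spectra of the peptide in water were recorded from 25 to 85 °C in 5 °C steps, 4 scans per temperature, 185–320 nm. Samples from 25, 55 and 85 °C were checked by mass spectrometry. Separately, peptide was incubated 30 min at 25, 55 or 85 °C, then run on C-18 HPLC and reported as relative peak area from triplicate experiments.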

[6] = system: T cell proliferation of lymph node cells from peptide-immunized DQ8 mice; experiment: Immunogenicity studies; format: in vivo; conditions: LNC T-cell proliferation 10 days after immunization
Summary of the method: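 HLA-DQ8 mice were immunized with 200 μL of test peptide at 50 μg/mL. Ten days later, lymph nodes were harvested and made into single-cell suspensions. The lymph node cells were challenged in vitro with a range of peptide concentrations to measure T-cell proliferation. ConA (1 μg/mL) served as positive control. Results are stimulation index versus peptide concentration; an index above 2 counted as positive.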

CD58 adhesion domain = molecular target: T3, CD58 adhesion domain (Homo sapiens, UniProt P19256); experiment: SPR
T3 chain: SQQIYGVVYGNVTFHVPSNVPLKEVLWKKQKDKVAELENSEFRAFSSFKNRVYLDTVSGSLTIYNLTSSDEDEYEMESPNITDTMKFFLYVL

In the case of `CC[C@H](C)[C@@H]1NC(=O)[C@H](CC(=O)O)NC(=O)[C@H](CC(=O)O)NC(=O)[C@@H]2CCCN2C(=O)[C@H]2CCCN2C(=O)[C@H](CC(=O)O)NC(=O)[C@H](Cc2ccc(O)cc2)NC(=O)[C@H]([C@@H](C)CC)NC(=O)[C@H](CO)NC(=O)[C@H](CCCCN)NC1=O` [Peptide 6], the “T cell immune response in cells derived from transgenic mice that develop arthritis” value [1] is listed as “suppress the T cell immune response” and the IC50 [2] is listed as 6.9 nM.

For `C[C@@H]1NC(=O)[C@@H]2CSSC[C@H](NC(=O)[C@H](CC(=O)O)NC(=O)[C@H](CC(=O)O)NC(=O)CNC(=O)[C@H](CC(=O)O)NC(=O)[C@H](Cc3ccc(O)cc3)NC1=O)C(=O)N[C@@H](CCCCN)C(=O)N[C@@H](CO)C(=O)N[C@@H](C)C(=O)N1CCC[C@H]1C(=O)N1CCC[C@H]1C(=O)N[C@@H](CO)C(=O)N2` [SFTI-a1] (cyclo(APPSCAYDGDDCKS); disulfide 5-12), the IC50 [3] was 37.2 ± 1.02 nM, the IC50 [4] was 23.3 ± 4.62 nM and the “Chemical stability: degradation in buffers” value [5] was “not degraded significantly”. The “Thermal stability: change of CD spectra with temperature” value (Thermal stability; in water, 25 to 85 °C in 5 °C steps, CD) was “not significantly changed”, the “Thermal stability: change in HPLC peak area” value (Thermal stability; incubated at 55 and 85 °C for 30 min, HPLC C-18, triplicate experiments) was “no significant change in HPLC peak area” and the “Thermal stability: mass spectrometric analysis” value (Thermal stability; samples incubated at different temperatures (25, 55, 85 °C) in solution) was “no change in its mass”. The Immunogenicity [6] was “not immunogenic”.

B1: SFTI-a1 (peptide)
chain: cyclo(CKSAPPSCAYDGDD)
modifications: disulfide 1-8
SMILES: C[C@@H]1NC(=O)[C@@H]2CSSC[C@H](NC(=O)[C@H](CC(=O)O)NC(=O)[C@H](CC(=O)O)NC(=O)CNC(=O)[C@H](CC(=O)O)NC(=O)[C@H](Cc3ccc(O)cc3)NC1=O)C(=O)N[C@@H](CCCCN)C(=O)N[C@@H](CO)C(=O)N[C@@H](C)C(=O)N1CCC[C@H]1C(=O)N1CCC[C@H]1C(=O)N[C@@H](CO)C(=O)N2
Molecule B1 has a Kd (CD58 adhesion domain) of 320 nM.
